Experimental data taken from ChEMBL document CHEMBL1649351, “Synthesis, in vitro antimicrobial and in vivo antitumor evaluation of novel pyrimidoquinolines and its nucleoside derivatives” (Eur J Med Chem, 2011).

Tests used:
[1] = tested on: Bacillus subtilis; assay: Antibacterial activity against Bacillus subtilis at 50 mg/disk after 24 to 28 hrs by agar disk diffusion method; assay type: functional
[2] = tested on: Lactococcus lactis; assay: Antibacterial activity against Streptococcus lactis at 50 mg/disk after 24 to 28 hrs by agar disk diffusion method; assay type: functional
[3] = tested on: Escherichia coli; assay: Antibacterial activity against Escherichia coli at 50 mg/disk after 24 to 28 hrs by agar disk diffusion method; assay type: functional
[4] = tested on: Pseudomonas aeruginosa; assay: Antibacterial activity against Pseudomonas aeruginosa at 50 mg/disk after 24 to 28 hrs by agar disk diffusion method; assay type: functional
[5] = tested on: Candida albicans; assay: Antifungal activity against Candida albicans at 50 mg/disk after 5 days by agar disk diffusion method; assay type: functional
[6] = tested on: Nakaseomyces glabratus; assay: Antifungal activity against Candida glabrata at 50 mg/disk after 5 days by agar disk diffusion method; assay type: functional
[7] = tested on: HepG2; assay: Antitumor activity against human HepG2 cells xenografted in Swiss albino mouse assessed as increase of mouse survival at 10 ug/kg, ip for 10 days (reference value: 22 +/- 1.90 day); assay type: functional
[8] = tested on: HepG2; assay: Antitumor activity against human HepG2 cells xenografted in Swiss albino mouse assessed as increase mouse life span at 10 ug/kg, ip for 10 days relative to control; assay type: functional
[9] = tested on: HeLa; assay: Antitumor activity against human HeLa cells xenografted in Swiss albino mouse assessed as increase of mouse survival at 10 ug/kg, ip for 10 days (reference value: 22 +/- 1.90 day); assay type: functional
[10] = tested on: HeLa; assay: Antitumor activity against human HeLa cells xenografted in Swiss albino mouse assessed as increase mouse life span at 10 ug/kg, ip for 10 days relative to control; assay type: functional
[11] = tested on: Mus musculus; assay: Acute toxicity in human HepG2 cells xenografted ip dosed Swiss albino mouse assessed as mortality measured up to 2 weeks; assay type: organism-based; settings: in vivo, 336 h
Outline: (§1)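 Adult Swiss albino mice were fasted 12 h and randomised into groups of 10. Each group got one i.p. dose from a graded series, given at 1 ml/kg body weight; controls got vehicle alone. Food and water were returned right after dosing. Mortality was followed for up to two weeks, and LD50 was taken as the dose giving 50% mortality.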

[12] = tested on: Mus musculus; assay: Acute toxicity in human HeLa cells xenografted ip dosed Swiss albino mouse assessed as mortality measured up to 2 weeks; assay type: organism-based; settings: in vivo, 336 h; outline: as §1

Cc1cn2c(=O)c3c(nc2n1N)NC1=C(C(=O)CC(C)(C)C1)C3c1ccc([N+](=O)[O-])cc1 (centres undefined) was tested, and the “diameter of the inhibition zone (DIZ)” value [1] was 19 mm, the “diameter of the inhibition zone (DIZ)” value [2] was 22 mm and the “diameter of the inhibition zone (DIZ)” value [3] was 24 mm. The “diameter of the inhibition zone (DIZ)” value [4] was 23 mm, the “diameter of the inhibition zone (DIZ)” value [5] was 9 mm and the “diameter of the inhibition zone (DIZ)” value [6] was 10 mm. For the same molecule, the Survival [7] was 37 days, the Activity [8] was 56% and the Survival [9] was 34 days. It also gave an Activity [10] of 51%, an LD50 [11] of 0.093 mg/kg and an LD50 [12] of 0.09 mg/kg.
CC1(C)CC(=O)C2=C(C1)Nc1nc3[nH]ncn3c(=O)c1C2c1ccc([N+](=O)[O-])cc1 (centres undefined) was tested, and the “diameter of the inhibition zone (DIZ)” value [1] was 20 mm, the “diameter of the inhibition zone (DIZ)” value [2] was 20 mm and the “diameter of the inhibition zone (DIZ)” value [3] was 19 mm. For the same molecule, the “diameter of the inhibition zone (DIZ)” value [4] was 18 mm, the “diameter of the inhibition zone (DIZ)” value [5] was 9 mm and the “diameter of the inhibition zone (DIZ)” value [6] was 9 mm. It also gave a Survival [7] of 31 days, an Activity [8] of 55% and a Survival [9] of 30 days. For the same molecule, the Activity [10] was 51%, the LD50 [11] was 0.1 mg/kg and the LD50 [12] was 0.098 mg/kg.
CSc1nc2c(c(=O)[nH]1)C(c1ccc([N+](=O)[O-])cc1)C1=C(CC(C)(C)CC1=O)N2[C@@H]1O[C@H](COC(C)=O)[C@@H](OC(C)=O)[C@H](OC(C)=O)[C@H]1OC(C)=O (some centres undefined) was tested, and the “diameter of the inhibition zone (DIZ)” value [1] was 20 mm, the “diameter of the inhibition zone (DIZ)” value [2] was 20 mm and the “diameter of the inhibition zone (DIZ)” value [3] was 23 mm. For the same molecule, the “diameter of the inhibition zone (DIZ)” value [4] was 22 mm, the “diameter of the inhibition zone (DIZ)” value [5] was 8 mm and the “diameter of the inhibition zone (DIZ)” value [6] was 8 mm. It also gave a Survival [7] of 36 days, an Activity [8] of 66% and a Survival [9] of 37 days. For the same molecule, the Activity [10] was 61%, the LD50 [11] was 0.109 mg/kg and the LD50 [12] was 0.111 mg/kg.
With CSc1nc2c(c(=O)[nH]1)C(c1ccc([N+](=O)[O-])cc1)C1=C(CC(C)(C)CC1=O)N2[C@@H]1O[C@H](CO)[C@@H](O)[C@H](O)[C@H]1O (some centres undefined) the “diameter of the inhibition zone (DIZ)” value [1] was 21 mm, the “diameter of the inhibition zone (DIZ)” value [2] was 19 mm and the “diameter of the inhibition zone (DIZ)” value [3] was 23 mm. The “diameter of the inhibition zone (DIZ)” value [4] was 23 mm, the “diameter of the inhibition zone (DIZ)” value [5] was 8 mm and the “diameter of the inhibition zone (DIZ)” value [6] was 9 mm. It also gave a Survival [7] of 38 days, an Activity [8] of 60% and a Survival [9] of 36 days. The Activity [10] was 61%, the LD50 [11] was 0.115 mg/kg and the LD50 [12] was 0.119 mg/kg.
CSc1nc2c(c(=O)[nH]1)C(c1ccc([N+](=O)[O-])cc1)C1=C(CC(C)(C)CC1=O)N2[C@@H]1OC[C@@H](O)[C@@H](O)[C@@H]1O (some centres undefined) was tested, and the “diameter of the inhibition zone (DIZ)” value [1] was 20 mm, the “diameter of the inhibition zone (DIZ)” value [2] was 18 mm and the “diameter of the inhibition zone (DIZ)” value [3] was 24 mm. The “diameter of the inhibition zone (DIZ)” value [4] was 23 mm, the “diameter of the inhibition zone (DIZ)” value [5] was 7 mm and the “diameter of the inhibition zone (DIZ)” value [6] was 8 mm. The Survival [7] was 37 days, the Activity [8] was 60% and the Survival [9] was 38 days. It also gave an Activity [10] of 66%, an LD50 [11] of 0.11 mg/kg and an LD50 [12] of 0.116 mg/kg.
In the case of CC1(C)CC(=O)C2=C(C1)Nc1nc3[nH]nc(-c4ccc(Cl)cc4)n3c(=O)c1C2c1ccc([N+](=O)[O-])cc1 (centres undefined), the “diameter of the inhibition zone (DIZ)” value [1] is reported as 18 mm, the “diameter of the inhibition zone (DIZ)” value [2] is reported as 15 mm and the “diameter of the inhibition zone (DIZ)” value [3] is reported as 18 mm. The “diameter of the inhibition zone (DIZ)” value [4] was 17 mm, the “diameter of the inhibition zone (DIZ)” value [5] was 9 mm and the “diameter of the inhibition zone (DIZ)” value [6] was 7 mm. It also gave a Survival [7] of 36 days, an Activity [8] of 51% and a Survival [9] of 34 days. For the same molecule, the Activity [10] was 57%, the LD50 [11] was 0.095 mg/kg and the LD50 [12] was 0.089 mg/kg.
For CSc1nc2c(c(=O)n1C)C(c1ccc([N+](=O)[O-])cc1)C1=C(CC(C)(C)CC1=O)N2 (centres undefined), the “diameter of the inhibition zone (DIZ)” value [1] was 15 mm, the “diameter of the inhibition zone (DIZ)” value [2] was 13 mm and the “diameter of the inhibition zone (DIZ)” value [3] was 15 mm. The “diameter of the inhibition zone (DIZ)” value [4] was 14 mm, the “diameter of the inhibition zone (DIZ)” value [5] was 8 mm and the “diameter of the inhibition zone (DIZ)” value [6] was 6 mm. For the same molecule, the Survival [7] was 34 days, the Activity [8] was 50% and the Survival [9] was 28 days. It also gave an Activity [10] of 48%, an LD50 [11] of 0.098 mg/kg and an LD50 [12] of 0.111 mg/kg.
